Laboratory results: PubChem BioAssay AID489031 (Sanford-Burnham Center for Chemical Genomics, 2010)
In all, about 330,000 compounds went through this assay and about 1,000 (0.3%) were called active. The sample as a whole holds a higher share of actives than the screen did. A number with no mark means an inactive call.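 Rule for the calls: active = activity change at or below -40% at 20 µM; inactive = the rest.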

Target: Apoptotic protease-activating factor 1 (Homo sapiens) (UniProt O14727)
Assay: enhancers of Apaf-1-driven caspase-3 activation – biochemical, DEVD-Rh110 fluorescence, uHTS, primary screen (AID 489031)
Settings: Apaf-1 apoptosome caspase-3 activation, at 20 µM, hits give low values
Summary of the method: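 Assay system – biochemical Apaf-1 apoptosome reconstitution · Medium – 20 mM HEPES buffer, pH 7.5, containing CHAPS and BSA · Incubation – 30 min preincubation, 50 min reaction, room temperature · Measured by – Caspase-3-released Rh110 fluorescence, 540 nm emission, 480 nm excitation · Read-out – Caspase-3 cleavage activity downstream of Apaf-1 activation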

Sequence of Apoptotic protease-activating factor 1 (Homo sapiens) (O14727 whole entry, looked up): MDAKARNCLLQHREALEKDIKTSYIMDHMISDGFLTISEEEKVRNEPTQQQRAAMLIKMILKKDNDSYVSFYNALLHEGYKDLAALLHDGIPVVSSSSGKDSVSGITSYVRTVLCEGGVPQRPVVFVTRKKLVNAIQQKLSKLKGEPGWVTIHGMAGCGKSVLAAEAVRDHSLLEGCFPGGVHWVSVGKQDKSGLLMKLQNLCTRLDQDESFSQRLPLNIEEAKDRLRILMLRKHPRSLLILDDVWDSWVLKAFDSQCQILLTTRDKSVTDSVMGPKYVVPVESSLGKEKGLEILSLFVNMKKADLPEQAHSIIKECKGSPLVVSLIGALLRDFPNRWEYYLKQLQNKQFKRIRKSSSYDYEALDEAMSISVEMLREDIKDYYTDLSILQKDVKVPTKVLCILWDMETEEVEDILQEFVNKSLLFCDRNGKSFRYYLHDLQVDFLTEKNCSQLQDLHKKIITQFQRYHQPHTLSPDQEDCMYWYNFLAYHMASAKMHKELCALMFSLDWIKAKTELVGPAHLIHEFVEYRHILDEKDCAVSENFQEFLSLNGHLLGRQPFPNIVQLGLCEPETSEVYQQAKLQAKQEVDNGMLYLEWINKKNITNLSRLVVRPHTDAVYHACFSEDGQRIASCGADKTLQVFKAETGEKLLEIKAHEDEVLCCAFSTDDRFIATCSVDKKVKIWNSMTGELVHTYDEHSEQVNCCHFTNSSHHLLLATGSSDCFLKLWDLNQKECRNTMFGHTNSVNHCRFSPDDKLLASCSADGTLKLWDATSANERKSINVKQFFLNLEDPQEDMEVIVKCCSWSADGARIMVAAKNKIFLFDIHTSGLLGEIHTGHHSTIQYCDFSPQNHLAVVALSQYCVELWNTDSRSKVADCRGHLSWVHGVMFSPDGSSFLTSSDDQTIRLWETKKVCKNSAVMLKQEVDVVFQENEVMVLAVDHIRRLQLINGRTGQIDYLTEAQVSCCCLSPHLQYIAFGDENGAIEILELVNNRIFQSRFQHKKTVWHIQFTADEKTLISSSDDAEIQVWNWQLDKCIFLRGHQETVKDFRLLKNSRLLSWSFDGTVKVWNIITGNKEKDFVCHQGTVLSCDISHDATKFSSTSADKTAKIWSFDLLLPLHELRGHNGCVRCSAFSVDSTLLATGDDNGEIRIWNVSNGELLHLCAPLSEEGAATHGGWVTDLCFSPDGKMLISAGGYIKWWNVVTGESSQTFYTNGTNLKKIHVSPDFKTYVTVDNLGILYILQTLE

Row | SMILES | activity change, negative = activation
1 | CCCCCCCCCCOC(=O)Cn1c(COc2cccc(OC)c2)[n+](C)c2ccccc21 | 65.3%
2 | Cc1cc(NC(=O)c2cccc(N3C(=O)CCC3=O)c2)no1 | -110% (active)
3 | COc1ccc(OCCCC(=O)NCCc2ccccc2)cc1 | -144% (active)
4 | C=CCC[C@H](Cc1ccc(F)cc1)C(=O)OC[C@@H](NC(=O)[C@@H](CC=C)CC(=O)N[C@H](CO)Cc1ccccc1)C(C)(C)C | 40.6%
5 | CN(CCOc1ccc(CC2SC(=O)NC2=O)cc1)c1ccccn1 (stereo unspecified) | -0.067%
6 | O=C1Nc2ccc([N+](=O)[O-])cc2C1=Nc1cccc(CO)c1 | 41.2%
7 | Cc1cc(C)n(-c2nc(SCC(=O)N3CCCC3)c3c4c(sc3n2)CCCC4)n1 | 43.6%
8 | C#CCOCCOCCOCCNc1nc(N2CCN(C(=O)C([C@@H](C)O)n3cc([C@@H](N)CCCCN)nn3)CC2)nc(N2CCN(C(=O)[C@H](CCCCN)n3cc(CN)nn3)CC2)n1 (stereo partly specified) | 42.2%
9 | O=C(CCc1ccccc1)NNC(=O)c1ccc(Br)cc1 | -96.1% (active)
10 | O=C(N/N=C\c1cccnc1)c1cc(-c2ccccc2)nc2c(Cl)cccc12 | 40.1%
11 | CCOC(=O)C1CCN(C(=O)c2cccc(S(=O)(=O)N(CC)c3ccccc3)c2)CC1 | 45.2%
12 | CCOCCCNC(=O)c1c[nH]c2cc(C)ccc2c1=O | -152% (active)
13 | CCCC(=O)Nc1nc2ccc(NC(=O)c3c(F)c(F)c(OC)c(F)c3F)cc2s1 | -393% (active)
14 | Cc1ccc(-c2nc(SCC(=O)Nc3ccccc3OC(F)F)c3c(C)c(C(=O)O)sc3n2)cc1 | -98.5% (active)
15 | CC(C)N1CCC(NC(=O)Nc2ccccc2)CC1 | -331% (active)
16 | COCC(C)OC(=O)c1c(N)n(CCCN2CCOCC2)c2nc3ccccc3nc12 (stereo unspecified) | 50.9%
17 | COc1cc(C(=O)NCc2nnc(SCC(=O)Nc3nc4ccc(C)cc4s3)o2)cc(OC)c1OC | -87.4% (active)
18 | CC(NC(=O)c1ccccc1SCC(=O)N1CCCC1)c1ccccc1 (stereo unspecified) | 41.6%
19 | Clc1ccc(C2=CSC3=Nc4cccc5cccc(c45)N23)cc1 | 90%
20 | Cc1oc2c(c1C(=O)N1CCOCC1)C(=O)c1ccccc1C2=O | 65.9%
21 | CCN1C(=O)c2cccc3c(N)ccc1c23 | 97.1%
22 | Cc1ccc2c(c1)C1CN(C)CCC1N2S(=O)(=O)c1ccc(Oc2ccc([N+](=O)[O-])cc2)cc1 (stereo unspecified) | 59.9%

Row | SMILES | activity change, negative = activation
23 | CCC(C)(C)c1ccc(OCC(=O)N(C)C)c(C(C)(C)CC)c1 | 56.5%
24 | O=C(CCNS(=O)(=O)c1ccccc1)NCCSc1ccc(Br)cc1 | 58.6%
25 | Cc1ccc(Nc2nc(CSc3nnc(-c4ccncc4)n3-c3ccccc3C)cs2)cc1 | -54.9% (active)
26 | O=C(CSc1nc2ccccc2c(=O)[nH]1)Nc1nc(-c2ccc(Br)cc2)cs1 | -74% (active)
27 | Oc1c(C=Nc2cccc3nsnc23)ccc2ccccc12 | 95.8%
28 | Cc1cc(N2CCCC2)ccc1NC(=O)COc1ccc(Cl)cc1 | 62.2%
29 | COc1ccc(N(CCC(=O)NCCc2ccccc2)S(=O)(=O)c2ccc(C)cc2C)cc1 | 54.9%
30 | CCOCCc1c(O)nc(SCC(=O)NCc2ccco2)[nH]c1=O | -133% (active)
31 | CCC(=O)Nc1c(S(=O)(=O)c2ccccc2)c2nc3ccccc3nc2n1Cc1ccccc1 | 49.2%
32 | O=C(Cc1cc(=O)[nH][nH]1)N/N=C/c1ccccc1[N+](=O)[O-] | 40.8%
33 | CC1=NN(c2ccc(Cl)c(C(=O)O)c2)C(=O)/C1=C/c1ccc(-c2ccccc2[N+](=O)[O-])o1 | 42.9%
34 | CCCCCCc1cc2cc(-c3nnc(-c4ccccc4)o3)c(=O)oc2cc1O | 67.8%
35 | C(=N/Nc1cc(N2CCOCC2)nc(N2CCOCC2)n1)/c1ccccc1 | 76.5%
36 | CN(C)S(=O)(=O)c1ccc2oc(SCC(=O)Nc3ccccc3F)nc2c1 | 61.1%
37 | Nc1cc(C(F)(F)F)ccc1N1CCOCC1 | -185% (active)
38 | CCOc1[nH]n(-c2ccc(Cl)cc2)c(=O)c1C=Nc1ccc(O)cc1 | 66.9%
39 | CC(=O)Nc1ccc(Nc2cc(C)nc(Nc3ccc(NC(C)=O)cc3)n2)cc1 | 46.2%
40 | NC[C@H](Cc1ccccc1)NCCc1cc(C(F)(F)F)cc(C(F)(F)F)c1 | 60.8%
41 | C#CCOCCOCCOCCNc1nc(N2CCN(C(=O)CCCCCCCCCCNC(=O)[C@H](CCCCN)n3cc(C)nn3)CC2)nc(N2CCN(C(=O)CCCCCCCCCCNC(=O)[C@H](CO)n3cc(CCCSC)nn3)CC2)n1 | 59.7%
42 | NC(N)=NCCCc1cn(CC(=O)N2CCNCC2)nn1 | 40.2%
43 | CCn1cc(CN2CCC(C(=O)Nc3cccc(-c4cccc(Cl)c4)c3)CC2)c(C)n1 | 40.5%
44 | c1ccc(CSc2nnc(-c3ccco3)c(-c3ccco3)n2)cc1 | 49.6%

Row | SMILES | activity change, negative = activation
45 | COc1ccc(-c2nc3cc(C)ccn3c2NC2CCCCC2)cc1SC1CCCCC1 | 48.4%
46 | COc1ccc2sc(-c3ccccc3OC)c(-c3ccc(OCCN4CCCC4)cc3)c2c1 | 73.4%
47 | CCN(CC)CCOc1ccc2c(c1)C(=NNC(=O)c1ccccn1)c1cc(OCCN(CC)CC)ccc1-2 | 52.5%
48 | Cc1[nH][nH]c(=O)c1C(c1ccc(-c2ccc(Cl)cc2)o1)c1c(C)[nH][nH]c1=O | 85.8%
49 | CCc1nn(CCCN2CCN(c3cccc(Cl)c3)CC2)c(=O)n1CCOc1ccccc1 | 23.5%
50 | Oc1ccc(N=Cc2c(O)ccc3ccccc23)cc1 | 87.2%
51 | COc1ccc(/C=C2/C(=O)N(c3ccccc3)N=C2C)c(OC)c1 | 80.1%
52 | Cc1nn(CC(=O)Nc2ccc(C#N)cc2)c(C)c1[N+](=O)[O-] | -116% (active)
53 | COc1cccc(C(=O)Nc2ccc(N3CCCC3)cc2)c1 | -89.7% (active)
54 | C[C@@H](CN1CCC[C@H]1CN1C(N)=NC[C@@H]1Cc1ccccc1)N1C[C@@H](Cc2ccccc2)N(CCCC2CCCC2)C1=N | 70.9%
55 | CCN1C[C@@H]2[C@@H]3C(=O)N(Cc4ccccc4)C(=O)[C@@H]3[C@](Cc3ccccc3)(C(=O)OC)N2C1=NC1CCCCC1 | 41.2%
56 | COCCn1nnnc1C(c1cc2ccc(OC)cc2[nH]c1=O)N1CCc2ccccc2C1 (stereo unspecified) | 56.8%
57 | CCOC(=O)N1CCC(NC(=O)C(C)n2c3ccccc3c3cnn(C)c(=O)c32)CC1 (stereo unspecified) | 44.6%
58 | CCc1ccc(CNC(=O)C2CCN(c3nnc(C)c4c(C)n(-c5ccc(C)cc5)nc34)CC2)cc1 | 42.3%
59 | Cc1ccsc1/C=N/NC(=O)Cc1cc(=O)[nH][nH]1 | 58.3%
60 | O=S(=O)(Nc1ccc(O)c2ccccc12)c1ccc(OC(F)(F)F)cc1 | 60.9%
61 | O=C(CCCN1CCc2[nH]c3ccc(F)cc3c2C1)c1ccc(F)cc1 | 65%
62 | COc1ccc(S(=O)(=O)/N=C2\C=C(NS(=O)(=O)c3ccccc3)C(=O)c3ccccc32)cc1 | 79.2%
63 | O=c1[nH]cnc2c1c(-c1ccccc1)cn2-c1ccc(F)cc1 | -47% (active)
64 | O=C(CSc1ccc(-c2ccc(-n3cccn3)cc2)nn1)Nc1ccc([N+](=O)[O-])cc1 | -70.1% (active)
65 | COc1ccc(C2CC(c3ccccc3)Nc3ncnn32)cc1 (stereo unspecified) | -445% (active)
66 | O=c1[nH]c2c(c(=O)n1Cc1ccccc1)CCC2 | -300% (active)

Row | SMILES | activity change, negative = activation
67 | CC(C)OCCCNC(=S)N1CCC(C(=O)c2ccc3c(c2)OCCO3)CC1 | -164% (active)
68 | O=C1NNC(c2ccccc2)=N/C1=C\c1ccc(Cl)cc1 | 50.6%
69 | O=C(Nc1cccc(-c2nc3ccccc3[nH]2)c1)c1ccc(C(=O)Nc2cccc(-c3nc4ccccc4[nH]3)c2)cc1 | -44% (active)
70 | COc1ccc(C(CNC(=O)c2ccc(S(=O)(=O)Nc3ccccc3F)cc2)N(C)C)cc1 (stereo unspecified) | 56.5%
71 | CC(C)CC[n+]1ccn(C2=C([O-])c3ccccc3C(=O)/C2=N\S(=O)(=O)c2ccccc2)c1 | 55.3%
72 | Cc1ccc(S(=O)(=O)N2CCOCC2)cc1C(=O)NC(=S)N(Cc1ccccc1)C(C)C | -57.7% (active)
73 | CC(=O)CCC(=O)c1ccc2ccccc2c1 | -178% (active)
74 | COc1ccc(S(=O)(=O)N2CCCCC2)cc1NC(=O)c1cc([N+](=O)[O-])ccc1N1CCOCC1 | -42.8% (active)
75 | Oc1ccc(N=Cc2sc3ccccc3c2Cl)cc1 | 64.8%
76 | C=CCNC(=O)c1ccc(C)c(Br)c1 | -44.1% (active)
77 | COc1ccc(NC(=O)CN(Cc2ccccc2)S(C)(=O)=O)cc1OC | 40.8%
78 | CCCCNC(=O)C(C)N(CCN(C)C)C(=O)CCCCCN1C(=O)NC(c2ccc(Cl)cc2)C(C(=O)OCc2ccccc2)=C1C (stereo unspecified) | 67.1%
79 | C=CC1=C(C(=O)O)N2C(=O)[C@@H](NC(=O)/C(=N\OCC(=O)O)c3csc(N)n3)[C@H]2SC1 | -78% (active)
80 | C#C[C@]1(O)CC[C@H]2[C@@H]3CCC4=CC(=O)CC[C@@H]4[C@H]3CC[C@@]21CC | 1.24%
81 | CCOC(=O)N1CCC(c2cc(=O)n(-c3ccccc3)[nH]2)CC1 | 86.7%
82 | O=C(O)c1cc(Cl)c(Cl)cc1C(=O)Nc1cccc2ncccc12 | 80.4%
83 | CN1CCN(CCCNC(=O)c2ccc(/C=C3\Oc4ccccc4N(Cc4ccc(Cl)cc4)C3=O)cc2)CC1 | 56.6%
84 | CC1COc2ccccc2N1C(=O)c1cccnc1Cl (stereo unspecified) | -62.8% (active)
85 | Cc1ccc(S(=O)(=O)N2CCN(C(=O)c3ccccc3-c3nc4ccccc4s3)CC2)c(C)c1 | 40.3%
86 | CC(=O)N(C1=C(Cl)C(=O)c2ccccc2C1=O)c1ccc(C(=O)O)cc1 | 89%
